Values belong to the compound of their own block, whether it stands above or below them.
Experiments:
Homo sapiens [1] = species: Homo sapiens; experiment: Inhibitory activity against aggregation of human platelets; format: functional, organism-based
Method in brief: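 Human platelets were gel-filtered from PRP on Sepharose 2B and used at 3 × 10⁸ platelets/mL with 1 mg/mL fibrinogen. Compounds were added at 37 °C 2 min before activation with 10 µM ADP, with stirring at 1000 rpm at 37 °C. Aggregation was read as the maximal increase in light transmittance. IC50 is the mean over GFP from two to six donors.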

Homo sapiens [2] = species: Homo sapiens; experiment: Inhibitory activity against platelet rich plasma; format: functional, organism-based
[3] = Oral bioavailability in dog; format: ADME, organism-based, Canis lupus familiaris; conditions: in vivo
Method in brief: (§1)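 Conscious dogs received compound intravenously and orally, and blood was sampled over time for plasma. Active plasma equivalents were measured by bioassay as inhibition of ¹²⁵I-fibrinogen binding to isolated, immobilized GPIIb/IIIa. Kinetic data points are means from four dogs.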

[4] = molecular target: T1, Integrin alpha-IIb/beta-3 (Homo sapiens, UniProt P05106+P08514); experiment: Inhibition of [125I]fibrinogen binding to isolated GPIIb/IIIa; format: protein-complex assay
[5] = molecular target: T1, Integrin alpha-IIb/beta-3; experiment: Inhibition of [125I]fibrinogen binding to ADP-activated human gel filtered platelets
Canis familiaris = species: Canis familiaris; experiment: Inhibitory activity against dog platelet aggregation in GFP; format: functional, organism-based; conditions: Canis lupus familiaris
[6] = Half life from dog blood after oral administration at a dose of 3 mg/kg Expt-1; format: ADME, organism-based, Canis lupus familiaris; design: dose 3 mg/kg, route oral; method in brief: as §1
[7] = Half life from dog blood after intravenous administration at a dose of 0.3 mg/kg Expt-2; format: ADME, organism-based, Canis lupus familiaris; design: dose 0.3 mg/kg, route intravenous; method in brief: as §1
[8] = Half life from dog blood after intravenous administration at a dose of 0.3 mg/kg Expt-1; format: ADME, organism-based, Canis lupus familiaris; design: dose 0.3 mg/kg, route intravenous; method in brief: as §1
[9] = Half life from dog blood after oral administration at a dose of 3 mg/kg Expt-2; format: ADME, organism-based, Canis lupus familiaris; design: dose 3 mg/kg, route oral; method in brief: as §1

T1 sequence (P05106 27-788 limits assumed): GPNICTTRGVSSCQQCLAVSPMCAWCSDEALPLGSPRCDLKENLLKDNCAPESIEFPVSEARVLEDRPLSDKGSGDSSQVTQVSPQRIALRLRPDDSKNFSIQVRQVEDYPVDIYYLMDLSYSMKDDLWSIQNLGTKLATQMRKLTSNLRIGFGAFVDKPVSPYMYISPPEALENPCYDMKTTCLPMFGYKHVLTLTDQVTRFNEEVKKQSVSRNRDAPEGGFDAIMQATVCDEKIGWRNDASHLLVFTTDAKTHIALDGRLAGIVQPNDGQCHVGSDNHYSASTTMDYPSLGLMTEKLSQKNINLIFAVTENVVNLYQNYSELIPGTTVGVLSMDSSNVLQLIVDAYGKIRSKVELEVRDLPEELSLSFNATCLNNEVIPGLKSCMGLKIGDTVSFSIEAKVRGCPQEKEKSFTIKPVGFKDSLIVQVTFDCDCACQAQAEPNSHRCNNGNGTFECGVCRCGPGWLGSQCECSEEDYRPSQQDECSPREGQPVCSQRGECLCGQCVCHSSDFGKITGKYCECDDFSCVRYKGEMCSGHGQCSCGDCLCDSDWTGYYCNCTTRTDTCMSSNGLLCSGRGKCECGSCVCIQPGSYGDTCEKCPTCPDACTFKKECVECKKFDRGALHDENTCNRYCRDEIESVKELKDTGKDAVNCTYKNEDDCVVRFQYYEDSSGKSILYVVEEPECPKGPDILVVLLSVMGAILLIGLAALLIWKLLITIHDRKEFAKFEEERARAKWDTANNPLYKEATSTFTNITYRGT
T1 sequence (P08514 32-887 limits assumed): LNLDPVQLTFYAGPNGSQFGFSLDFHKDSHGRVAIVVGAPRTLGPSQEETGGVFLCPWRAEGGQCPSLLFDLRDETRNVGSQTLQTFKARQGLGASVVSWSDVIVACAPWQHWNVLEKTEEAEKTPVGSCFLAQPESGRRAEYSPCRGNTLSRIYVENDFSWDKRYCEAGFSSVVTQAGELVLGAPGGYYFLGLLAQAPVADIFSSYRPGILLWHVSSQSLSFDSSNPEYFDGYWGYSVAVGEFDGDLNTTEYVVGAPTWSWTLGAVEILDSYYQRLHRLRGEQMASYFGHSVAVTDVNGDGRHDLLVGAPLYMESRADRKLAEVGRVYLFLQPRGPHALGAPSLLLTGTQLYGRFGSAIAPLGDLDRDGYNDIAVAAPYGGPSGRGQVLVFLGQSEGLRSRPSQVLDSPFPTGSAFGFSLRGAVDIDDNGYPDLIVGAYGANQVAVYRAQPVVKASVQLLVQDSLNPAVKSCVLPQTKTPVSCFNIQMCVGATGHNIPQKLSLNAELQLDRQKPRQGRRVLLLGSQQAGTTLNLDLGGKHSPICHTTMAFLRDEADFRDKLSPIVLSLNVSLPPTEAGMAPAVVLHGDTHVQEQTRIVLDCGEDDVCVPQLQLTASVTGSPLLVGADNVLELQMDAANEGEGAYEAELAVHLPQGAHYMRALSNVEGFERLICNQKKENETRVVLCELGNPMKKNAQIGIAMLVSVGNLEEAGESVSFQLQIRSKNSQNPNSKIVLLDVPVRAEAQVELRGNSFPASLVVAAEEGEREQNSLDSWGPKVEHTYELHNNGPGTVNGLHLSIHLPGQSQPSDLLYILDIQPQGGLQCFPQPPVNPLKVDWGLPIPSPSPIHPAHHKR
T1 sequence (P08514 891-1039 limits assumed): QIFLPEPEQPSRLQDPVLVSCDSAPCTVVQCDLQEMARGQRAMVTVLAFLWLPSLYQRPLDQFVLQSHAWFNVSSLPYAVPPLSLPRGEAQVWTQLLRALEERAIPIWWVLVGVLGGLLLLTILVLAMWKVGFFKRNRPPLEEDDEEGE

Structure (SMILES): C[C@]1(c2ccc(C(=N)N)cc2)NC(=O)N(CC(=O)N[C@H](CC(=O)O)c2ccccc2)C1=O
IC50 (Homo sapiens [1]): 5000 nM

Structure (SMILES): CC1(c2ccc(C(=N)N)cc2)NC(=O)N(CC(=O)NC(CC(=O)O)c2ccccc2)C1=O (stereo unspecified)
bioavailability [3]: 5%
IC50 (Homo sapiens [1]): 200 nM

Structure (SMILES): N=C(N)NCCC[C@@H]1NC(=O)N(CC(=O)N[C@@H](CC(=O)O)C(=O)N[C@H](C(=O)O)c2ccccc2)C1=O
IC50 (Homo sapiens [1]): 900 nM

Structure (SMILES): CC1(c2ccc(C(=N)N)cc2)NC(=O)N(CC(=O)NC(CC(=O)O)c2cccc3ccccc23)C1=O (stereo unspecified)
IC50 (Homo sapiens [1]): 300 nM

Structure (SMILES): CCOC(=O)C[C@H](NC(=O)CN1C(=O)N[C@@](C)(c2ccc(C(=N)N)cc2)C1=O)c1ccccc1 [CARAFIBAN]
half-life [6]: 474 min
half-life [7]: 48 min
bioavailability [3]: 42%
half-life [8]: 84 min
half-life [9]: 594 min

The next lines start with the values.

IC50 (Homo sapiens [1]): 50000 nM
Structure (SMILES): C[C@@]1(c2ccc(C(=N)N)cc2)NC(=O)N(CC(=O)N[C@H](CC(=O)O)c2ccccc2)C1=O

IC50 (Homo sapiens [2]): 100 nM
bioavailability [3]: 10%
Ki [4]: 0.17 nM
IC50 (Homo sapiens [1]): 20 nM
Ki [5]: 9 nM
IC50 (Canis familiaris): 100 nM
Structure (SMILES): C[C@@]1(c2ccc(C(=N)N)cc2)NC(=O)N(CC(=O)N[C@@H](CC(=O)O)c2ccccc2)C1=O

IC50 (Homo sapiens [1]): 6000 nM
Structure (SMILES): C[C@]1(c2ccc(C(=N)N)cc2)NC(=O)N(CC(=O)N[C@@H](CC(=O)O)c2ccccc2)C1=O

IC50 (Homo sapiens [1]): 100 nM
Structure (SMILES): CC1(c2ccc(C(=N)N)cc2)NC(=O)N(CC(=O)NC(CC(=O)O)c2cccnc2)C1=O (stereo unspecified)

IC50 (Homo sapiens [1]): 80 nM
Structure (SMILES): CC1(c2ccc(C(=N)N)cc2)NC(=O)N(CC(=O)NC(CC(=O)O)c2ccc3c(c2)OCO3)C1=O (stereo unspecified)

IC50 (Homo sapiens [1]): 10000 nM
Structure (SMILES): N=C(N)NCCC[C@@H]1NC(=O)N(CC(=O)N[C@@H](CC(=O)O)C(=O)N[C@@H](CO)C(=O)O)C1=O
